This note sets out measurements from ChEMBL document CHEMBL5532673, “Design and Discovery of Novel NLRP3 Inhibitors and PET Imaging Radiotracers Based on a 1,2,3-Triazole-Bearing Scaffold” (J Med Chem, 2024).

Series [1] deals with NACHT, LRR and PYD domains-containing protein 3 (Mus musculus, UniProt Q8R4B8). Description: Inhibition of NLRP3 inflammasome activation in LPS treated mouse J774.A1 cells assessed as inhibition of ATP-stimulated IL-1beta secretion pre-incubated for 30 mins followed by ATP addition measured after 30 mins by ELISA. The class given is cell-based. In short, it runs like this:
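Murine J774A.1 macrophages seeded at 1×10^5 cells/well overnight, then primed with E. coli O111:B4 LPS (final 1 µg/mL) for 4.5 h. Compounds added for 30 min, then ATP (5 mM) for 30 min to activate NLRP3. IL-1β released into the supernatant quantified by mouse IL-1β ELISA.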
(ELISA stands for enzyme-linked immunosorbent assay.)

Series [2] deals with NACHT, LRR and PYD domains-containing protein 3 (Mus musculus) (UniProt Q8R4B8). Description: Binding affinity to NLRP3 in wild type C57BL/6 mouse brain incubated for 20 mins in presence of compound MCC950 by autoradiography. The class given is tissue-based. The settings on record: tested as the 11C-labelled form. In short, it runs like this: (§1)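 Frozen mouse brain sections preincubated in 50 mM Tris-HCl pH 7.4 for 30 min at ambient temperature, then incubated 20 min at ambient temperature with [11C]8 (5 mCi/L, ~1 nM). For blocking, unlabeled ligand (10 μM) added to the incubation solution beforehand (n = 4). Sections washed in Tris-HCl (3 × 5 min), dried, exposed to imaging plates 120 min; ROI signal given as DLU/mm2.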
NACHT, LRR and PYD domains-containing protein 3 (Mus musculus), sequence (Q8R4B8 whole entry, the tested form may be a part): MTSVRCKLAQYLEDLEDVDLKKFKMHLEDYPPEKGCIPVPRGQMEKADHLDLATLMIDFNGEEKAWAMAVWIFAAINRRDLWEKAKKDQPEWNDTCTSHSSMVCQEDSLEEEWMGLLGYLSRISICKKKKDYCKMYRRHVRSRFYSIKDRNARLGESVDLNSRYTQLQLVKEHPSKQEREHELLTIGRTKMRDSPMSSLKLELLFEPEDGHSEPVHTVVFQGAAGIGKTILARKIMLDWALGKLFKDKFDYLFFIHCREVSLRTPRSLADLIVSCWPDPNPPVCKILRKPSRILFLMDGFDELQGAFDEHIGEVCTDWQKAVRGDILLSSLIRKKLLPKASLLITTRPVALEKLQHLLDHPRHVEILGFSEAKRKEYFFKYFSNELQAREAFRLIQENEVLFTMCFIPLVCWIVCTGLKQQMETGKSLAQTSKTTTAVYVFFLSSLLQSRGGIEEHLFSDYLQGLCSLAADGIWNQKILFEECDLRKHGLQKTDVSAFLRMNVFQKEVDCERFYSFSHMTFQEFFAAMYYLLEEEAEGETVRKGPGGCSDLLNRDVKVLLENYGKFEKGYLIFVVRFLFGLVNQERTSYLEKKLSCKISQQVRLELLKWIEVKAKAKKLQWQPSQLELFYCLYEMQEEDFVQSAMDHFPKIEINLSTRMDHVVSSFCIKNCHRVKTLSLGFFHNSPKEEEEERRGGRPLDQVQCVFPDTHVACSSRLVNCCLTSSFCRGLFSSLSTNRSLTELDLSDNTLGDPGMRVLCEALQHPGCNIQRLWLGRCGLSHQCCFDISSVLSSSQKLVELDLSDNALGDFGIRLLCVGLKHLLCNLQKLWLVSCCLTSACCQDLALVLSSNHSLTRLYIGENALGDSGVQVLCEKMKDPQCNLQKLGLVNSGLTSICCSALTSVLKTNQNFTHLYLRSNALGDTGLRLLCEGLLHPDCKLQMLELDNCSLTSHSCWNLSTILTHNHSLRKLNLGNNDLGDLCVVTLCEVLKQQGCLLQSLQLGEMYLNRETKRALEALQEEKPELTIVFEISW

Series [3] deals with T1, Interferon-inducible protein AIM2 (Mus musculus) (UniProt Q91VJ1).
T1 sequence (whole entry): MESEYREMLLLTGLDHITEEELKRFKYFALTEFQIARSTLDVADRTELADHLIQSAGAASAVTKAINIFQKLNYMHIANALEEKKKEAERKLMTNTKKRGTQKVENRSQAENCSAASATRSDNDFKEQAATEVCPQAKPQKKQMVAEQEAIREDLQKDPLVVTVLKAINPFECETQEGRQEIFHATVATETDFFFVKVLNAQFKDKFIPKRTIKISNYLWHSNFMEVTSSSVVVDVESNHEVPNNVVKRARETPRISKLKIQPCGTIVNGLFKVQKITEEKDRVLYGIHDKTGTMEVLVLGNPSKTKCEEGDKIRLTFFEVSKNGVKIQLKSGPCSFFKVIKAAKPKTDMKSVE
The series is described as follows: Inhibition of AIM2 inflammasome activation in LPS treated mouse J774.A1 cells assessed as inhibition of IL-1beta secretion at 10 uM pre-incubated for 1 hr followed by Poly (dA:dT) stimulation for 4 hrs by ELISA. The class given is cell-based. The conditions noted are these: time 5.0 hrs. In short, it runs like this: (§2)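 J774A.1 cells at 1×10^5/well, plated overnight. Co-treated with LPS (1 µg/mL) and compound for 1 h. AIM2 triggered by poly(dA:dT) (4 µg/mL) transfected with Lipofectamine 2000 for 4 h. NLRC4 triggered by flagellin (1 µg/mL) delivered with a transfection kit for 6 h. Supernatant IL-1β read by mouse ELISA.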

Series [4] addresses NACHT, LRR and PYD domains-containing protein 3 (Mus musculus) (UniProt Q8R4B8). Description: Inhibition of NLRP3 inflammasome activation in LPS treated mouse J774.A1 cells assessed as inhibition of nigericin-stimulated IL-1beta secretion at 0.1 to 1 uM pre-incubated for 30 mins followed by nigericin addition measured after 30 mins by ELISA. The class given is cell-based. The settings on record: dose 0.1-1 µM, time 60.0 min.

For series [5] the target is unchanged. The series is described as follows: Inhibition of NLRP3 inflammasome activation in LPS treated mouse J774.A1 cells assessed as inhibition of ATP-stimulated IL-1beta secretion at 0.1 to 1 uM pre-incubated for 30 mins followed by ATP addition measured after 30 mins by ELISA. The class given is cell-based. The settings on record: dose 0.1-1 µM, time 60.0 min. In short, it runs like this:
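J774A.1 cells plated at 1 × 10^5 cells/well overnight, primed with E. coli 0111:B4 LPS (final 1 μg/mL) for 4.5 h. Compound added for 30 min, then ATP (5 mM) for 30 min to activate NLRP3. IL-1β in supernatant measured by mouse IL-1β ELISA.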

The target in series [6] is NLR family CARD domain-containing protein 4 (Mus musculus) (UniProt Q3UP24). Description: Inhibition of NLRC4 inflammasome activation in LPS treated mouse J774.A1 cells assessed as inhibition of IL-1beta secretion at 10 uM pre-incubated for 1 hr followed by flagellin stimulation for 6 hrs by ELISA. The series is classed as cell-based. The settings on record: time 7.0 hrs. The gist of the method: as §2
NLR family CARD domain-containing protein 4 (Mus musculus), sequence (Q3UP24 whole entry, the tested form may be a part): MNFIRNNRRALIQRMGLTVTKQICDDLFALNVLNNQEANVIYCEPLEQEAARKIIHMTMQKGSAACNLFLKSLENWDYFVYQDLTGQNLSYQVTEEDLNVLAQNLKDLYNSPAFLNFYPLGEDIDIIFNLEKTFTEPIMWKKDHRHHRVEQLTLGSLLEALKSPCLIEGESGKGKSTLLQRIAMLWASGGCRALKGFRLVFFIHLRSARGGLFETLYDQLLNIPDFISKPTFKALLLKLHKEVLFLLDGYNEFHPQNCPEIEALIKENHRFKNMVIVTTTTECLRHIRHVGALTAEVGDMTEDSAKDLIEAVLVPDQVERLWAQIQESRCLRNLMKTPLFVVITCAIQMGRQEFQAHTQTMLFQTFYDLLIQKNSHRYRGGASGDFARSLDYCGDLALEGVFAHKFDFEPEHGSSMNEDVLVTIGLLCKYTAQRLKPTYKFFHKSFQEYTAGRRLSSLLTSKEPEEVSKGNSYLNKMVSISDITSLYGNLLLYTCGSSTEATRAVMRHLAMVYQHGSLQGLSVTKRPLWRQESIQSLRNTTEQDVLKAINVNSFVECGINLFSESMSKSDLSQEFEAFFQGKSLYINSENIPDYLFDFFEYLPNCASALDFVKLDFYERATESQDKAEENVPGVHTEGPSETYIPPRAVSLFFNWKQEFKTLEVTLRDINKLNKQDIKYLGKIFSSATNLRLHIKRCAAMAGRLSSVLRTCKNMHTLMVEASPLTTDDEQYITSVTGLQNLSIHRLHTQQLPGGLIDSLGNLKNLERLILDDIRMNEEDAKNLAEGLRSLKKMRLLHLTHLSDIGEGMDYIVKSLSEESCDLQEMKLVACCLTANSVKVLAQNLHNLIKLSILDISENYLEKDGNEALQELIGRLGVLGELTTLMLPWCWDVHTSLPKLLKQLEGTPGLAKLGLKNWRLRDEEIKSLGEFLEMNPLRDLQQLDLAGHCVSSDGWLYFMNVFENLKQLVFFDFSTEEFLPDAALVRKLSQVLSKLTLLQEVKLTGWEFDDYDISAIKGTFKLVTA

Series [7] addresses NACHT, LRR and PYD domains-containing protein 3 (Mus musculus) (UniProt Q8R4B8). The series is described as follows: Inhibition of NLRP3 inflammasome activation in LPS treated mouse J774.A1 cells assessed as inhibition of TNF-alpha secretion at 0.1 to 10 uM followed by LPS addition measured after 4.5 hrs by ELISA. The class given is cell-based. The conditions noted are these: dose 0.1-10 µM.

Series [8] shares this target. Description: Binding affinity to NLRP3 in wild type C57BL/6 mouse brain incubated for 20 mins by autoradiography. The conditions noted are these: tested as the 11C-labelled form. The class given is tissue-based. The gist of the method: as §1
Series [9] shares this target. Description: Binding affinity to NLRP3 in C57BL/6 mouse brain expressing nIrp3-/- incubated for 20 mins by autoradiography. The series is classed as tissue-based. The settings on record: tested as the 11C-labelled form. In short, it runs like this:
as §1

Series [10] has the same target. Description: Binding affinity to NLRP3 in wild type C57BL/6 mouse brain incubated for 20 mins in presence of compound 8 by autoradiography. The series is classed as tissue-based. The settings on record: tested as the 11C-labelled form. In short, it runs like this:
as §1

A short description of series [11]: Drug uptake in monkey brain assessed as standardized uptake value at iv administration by PET/MR imaging analysis. The class given is ADME, organism-based, Macaca mulatta. The settings on record: rhesus monkey, in vivo. The gist of the method: (§3)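 Single rhesus macaque (n=1). Radiotracer 5.20 mCi given i.v. through an antecubital catheter. Dynamic PET/MR acquired on a 3T scanner with a BrainPET insert, 3D-OSEM reconstruction, registration to the INIA19/NeuroMaps atlas. Regional activity expressed as SUV, with an arterial line for plasma metabolite analysis.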

Series [12] in a line: Drug uptake in monkey putamen at iv administration by PET/MR imaging analysis. The class given is ADME, organism-based, Macaca mulatta. The settings on record: rhesus monkey, in vivo. In short, it runs like this:
as §3

Series [13] is described as follows: Drug uptake in monkey hippocampus at iv administration by PET/MR imaging analysis. The series is classed as ADME, organism-based, Macaca mulatta. The settings on record: rhesus monkey, in vivo. The gist of the method:
as §3

A short description of series [14]: Drug uptake in monkey thalamus at iv administration by PET/MR imaging analysis. The class given is ADME, organism-based, Macaca mulatta. The conditions noted are these: rhesus monkey, in vivo. In short, it runs like this: as §3
Series [15] can be described thus: Drug uptake in monkey cerebellum at iv administration by PET/MR imaging analysis. The series is classed as ADME, organism-based, Macaca mulatta. The conditions noted are these: rhesus monkey, in vivo. In short, it runs like this: as §3
A short description of series [16]: Drug uptake in monkey insula at iv administration by PET/MR imaging analysis. The class given is ADME, organism-based, Macaca mulatta. The settings on record: rhesus monkey, in vivo. In short, it runs like this: as §3
Series [17] deals with T1, Interferon-inducible protein AIM2 (Mus musculus). Description: Inhibition of AIM2 inflammasome activation in LPS treated mouse J774.A1 cells assessed as inhibition of IL-1beta secretion at 3 uM pre-incubated for 1 hr followed by Poly (dA:dT) stimulation for 4 hrs by ELISA. The series is classed as cell-based. The settings on record: time 5.0 hrs. The gist of the method: as §2

Series [18] deals with NLR family CARD domain-containing protein 4 (Mus musculus) (UniProt Q3UP24). Description: Inhibition of NLRC4 inflammasome activation in LPS treated mouse J774.A1 cells assessed as inhibition of IL-1beta secretion at 3 uM pre-incubated for 1 hr followed by flagellin stimulation for 6 hrs by ELISA. The series is classed as cell-based. The conditions noted are these: time 7.0 hrs. The gist of the method: as §2

Series [19] has as its target NACHT, LRR and PYD domains-containing protein 3 (Mus musculus) (UniProt Q8R4B8). The series is described as follows: Inhibition of NLRP3 inflammasome activation in LPS treated mouse J774.A1 cells assessed as inhibition of TNF-alpha secretion at <=3 uM followed by LPS addition measured after 4.5 hrs by ELISA. The class given is cell-based.

The source made the active and inactive calls. The calls are words filed in the database; no cut-off is given here.

NACHT, LRR and PYD domains-containing protein 3, sequence (Q8R4B8 whole entry, the tested form may be a part): as the sequence (Q8R4B8 whole entry, the tested form may be a part) above

As for `COC(=O)c1ccc(-c2cn(Cc3cc(C(F)(F)F)ccc3OC)nn2)cc1`, in [1] (read-out: IC50), the IC50 – broadly, the midpoint of a concentration-inhibition curve – came to 810 nM. For the compound `COC(=O)c1ccc(-c2cn(Cc3cc(F)cc(F)c3OC)nn2)cc1`, the IC50 entry in [1] (j774.a1) is “Not Active”.

Regarding `COC(=O)c1ccc(-c2cn(Cc3ccccc3OC)nn2)cc1`, in series [1] (read-out: IC50), the concentration for half-maximal inhibition (IC50) is 3720 nM. Take `COC(=O)c1ccc(-c2cn(Cc3cc(Cl)ccc3OC)nn2)cc1`: the result in [2], in series [8], in [9] and in [10] was Active. For the same compound, the inhibition result in [3], in series [6] and in series [7] was “inactive” each time. Besides, the inhibition entry in series [4] and in series [5] was “Active” each time. For the compound `CNC(=O)c1ccc(-c2cn(Cc3cc(Cl)ccc3OC)nn2)cc1`, in series [1] (read-out: IC50), the concentration for half-maximal inhibition (IC50) worked out at 4210 nM. With `CCCOc1ccc(Cl)cc1Cn1cc(-c2ccc(C(=O)O)cc2)nn1`, the IC50 in [1] (read-out: IC50) was 12000 nM.

For the compound `COC(=O)c1ccc(-c2cn(Cc3cc(Cl)ccc3O)nn2)cc1`, the half-inhibitory concentration (IC50) in [1] (read-out: IC50) worked out at 3130 nM. In the case of `CCCOc1ccc(Cl)cc1Cn1cc(-c2ccc(F)cc2)nn1`, the IC50 in series [1] (read-out: IC50) stood at 4280 nM. With `COC(=O)c1ccc(-c2cn(Cc3cc(F)c(F)cc3OC)nn2)cc1`, the IC50 in series [1] (read-out: IC50) came out at 2470 nM. `COC(=O)c1ccc(-c2cn(Cc3cc(Cl)ccc3OC)nn2)c(F)c1`: in series [1] (read-out: IC50), the IC50 is 1620 nM.

In the case of `COc1ccc(-c2cn(Cc3cc(Cl)ccc3OC)nn2)cc1`, the concentration for half-maximal inhibition (IC50) in series [1] (read-out: IC50) was 1310 nM. Consider `COC(=O)c1ccc(-c2cn(Cc3cc(Cl)ccc3C(F)(F)F)nn2)cc1`, for which the concentration for half-maximal inhibition (IC50) result in series [1] (j774.a1) is listed as “Not Active”. As to `COC(=O)c1ccc(-c2cn(Cc3cc(Br)ccc3OC)nn2)cc1`, the concentration for half-maximal inhibition (IC50) in [1] (read-out: IC50) worked out at 1070 nM.

Turning to `COC(=O)c1ccc(-c2cn(Cc3c(OC)ccc(F)c3F)nn2)cc1`, in [1] (read-out: IC50), the half-inhibitory concentration (IC50) was 2860 nM. On the same count and under the same terms, the value for `CCCOc1ccc(Cl)cc1Cn1cc(-c2ccc(S(N)(=O)=O)cc2)nn1` was 1510 nM. As to `COc1ccc(Cl)cc1Cn1cc(-c2ccc(C(=O)N3CCC3)cc2)nn1`, in series [1] (read-out: IC50), the IC50 is 1430 nM. For `COC(=O)c1ccc(-c2cn(Cc3ccccc3)nn2)cc1`, the half-inhibitory concentration (IC50) entry in series [1] (j774.a1) is given as “Not Active”. Take `COC(=O)c1ccc(-c2cn(Cc3ccccc3OC(F)F)nn2)cc1`: the half-maximal inhibitory concentration (IC50) in series [1] (read-out: IC50) turned out to be 8060 nM. The same measure, in the same setting: the value for `COC(=O)c1ccc(-c2cn(Cc3cc(Cl)ccc3OC)nn2)c(C)c1` was 2030 nM; that for `CCCOc1ccc(Cl)cc1Cn1cc(-c2ccc(C(=O)OC)cc2)nn1` was 1210 nM. On to `CCCOc1ccc(Cl)cc1Cn1cc(-c2ccc(C)cc2)nn1`, for which the concentration for half-maximal inhibition (IC50) in series [1] (read-out: IC50) is 8360 nM. Same read-out and setting: the value for `COC(=O)c1ccc(-c2cn(Cc3cc(Cl)ccc3OC)nn2)nc1` was 2310 nM; that for `COc1ccc(Cl)cc1Cn1cc(-c2ccc(C(=O)O)cc2)nn1` was 14000 nM; that for `COC(=O)c1ccc(-c2cn(Cc3cc(Cl)cc(OC)c3)nn2)cc1` was 510 nM.

For the compound `COC(=O)c1ccc(-c2cn(Cc3cccc(Cl)c3)nn2)cc1`, in series [1] (read-out: IC50), the IC50 came to 2160 nM. Same read-out and setting: to `CCCOc1ccc(Cl)cc1Cn1cc(-c2ccc(C(F)(F)F)cc2)nn1` belongs 12800 nM.

Take `COC(=O)c1ccc(-c2cn(Cc3cc(Cl)ccc3O[11CH3])nn2)cc1`: the SUV in series [11] is on record as over 3. Further, the Drug uptake result in series [12], in [13], in series [14], in series [15] and in series [16] was “Active” throughout. With `COC(=O)c1cccc(-c2cn(Cc3cc(Cl)ccc3OC)nn2)c1`, the half-maximal inhibitory concentration (IC50) in series [1] (read-out: IC50) was determined as 1610 nM.

Regarding `COC(=O)c1ccc(-c2cn(Cc3cc(F)ccc3OC)nn2)cc1`, in series [1] (read-out: IC50), the half-inhibitory concentration (IC50) is 1500 nM. Consider `CCCOc1ccc(Cl)cc1Cn1cc(-c2ccccc2)nn1`, for which the inhibition result in series [17], in series [3], in series [6] and in series [18] was “Active” throughout. In series [19], the inhibition entry is “inactive”.
